Reference: ChEMBL document CHEMBL4831489, “Design and synthesis of the first indole-based blockers of Panx-1 channel” (Eur J Med Chem, 2021)
Activity calls are given as the source filed them.

Columns and labels:
[1] = biological target: Pannexin-1 (Mus musculus) (UniProt Q9JIP4); assay: Inhibition of mouse Panx-1 expressed in Xenopus laevis oocytes assessed as inhibition of membrane current cells held at -60 mV and voltage steps to +60 mV in presence of CBX at 50 uM measured by Whole cell voltage clamp assay relative to control; format: cell-based; conditions: Oocyte
Pannexin-1 (Mus musculus), sequence (Q9JIP4 whole entry, the tested form may be a part): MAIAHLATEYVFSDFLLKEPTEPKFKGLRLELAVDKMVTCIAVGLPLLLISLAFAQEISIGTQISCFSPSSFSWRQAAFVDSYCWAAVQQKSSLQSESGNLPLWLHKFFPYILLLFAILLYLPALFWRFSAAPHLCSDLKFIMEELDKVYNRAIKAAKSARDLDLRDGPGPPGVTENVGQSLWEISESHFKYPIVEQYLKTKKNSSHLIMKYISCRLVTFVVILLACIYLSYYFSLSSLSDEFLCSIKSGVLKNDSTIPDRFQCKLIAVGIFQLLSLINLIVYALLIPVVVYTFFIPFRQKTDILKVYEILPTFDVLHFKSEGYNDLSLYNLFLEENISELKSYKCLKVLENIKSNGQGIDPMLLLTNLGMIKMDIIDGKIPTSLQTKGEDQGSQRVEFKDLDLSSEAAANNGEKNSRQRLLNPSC
Outline: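 Xenopus oocytes expressing Panx-1 were studied by two-electrode voltage clamp (3 M KCl electrodes) under continuous perfusion with OR2 Ringer, pH 7.5. Cells were held at −60 mV, with 5 s steps to +60 mV at 0.1 Hz. Compounds were screened at 50 µM and inhibition expressed as % of membrane current, n = 1–3 oocytes.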

[2] = biological target: T1, P2X purinoceptor 7 (Homo sapiens) (UniProt Q99572); assay: Inhibition of human P2X7R expressed in Xenopus laevis oocytes assessed as inhibition of BzATP-induced cell membrane current at 10 uM measured by Whole cell voltage clamp assay relative to control; format: cell-based; conditions: Oocyte
T1 sequence (whole entry): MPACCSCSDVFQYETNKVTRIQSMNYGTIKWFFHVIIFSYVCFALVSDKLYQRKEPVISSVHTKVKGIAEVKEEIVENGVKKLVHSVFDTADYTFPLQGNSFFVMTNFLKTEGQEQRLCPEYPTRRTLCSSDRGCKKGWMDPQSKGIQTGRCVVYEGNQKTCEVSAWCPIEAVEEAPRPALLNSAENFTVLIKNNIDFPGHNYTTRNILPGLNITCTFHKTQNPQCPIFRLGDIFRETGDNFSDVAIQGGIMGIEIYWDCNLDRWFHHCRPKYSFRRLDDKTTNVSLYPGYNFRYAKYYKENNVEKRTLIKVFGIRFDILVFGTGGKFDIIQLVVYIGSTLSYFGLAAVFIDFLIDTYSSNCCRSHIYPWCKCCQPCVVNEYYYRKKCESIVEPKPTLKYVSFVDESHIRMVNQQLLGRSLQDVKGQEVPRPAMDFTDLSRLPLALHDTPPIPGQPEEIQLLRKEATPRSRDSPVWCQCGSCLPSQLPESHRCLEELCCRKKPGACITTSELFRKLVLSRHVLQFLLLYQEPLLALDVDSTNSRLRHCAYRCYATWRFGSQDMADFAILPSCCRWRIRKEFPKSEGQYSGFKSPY

Pannexin-1 = Pannexin-1 (Mus musculus, UniProt Q9JIP4); assay: Inhibition of mouse Panx-1 expressed in Xenopus laevis oocytes assessed as inhibition of membrane current cells held at -60 mV and voltage steps to +60 mV in presence of CBX measured by Whole cell voltage clamp assay relative to control; format: cell-based, Oocyte
Pannexin-1, sequence (Q9JIP4 whole entry, the tested form may be a part): as the sequence (Q9JIP4 whole entry, the tested form may be a part) above
Outline: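 Two-electrode voltage clamp of Panx-1-expressing Xenopus oocytes perfused with OR2, pH 7.5. Holding potential −60 mV, with repetitive 5 s steps to +60 mV at 0.1 Hz. Compound was applied at increasing concentrations to build dose–response curves and derive IC50.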

Mus musculus [3] = assay: Antiallodynic activity in oxaliplatin-induced neuropathy pain IT dosed CD-1 mouse model assessed as reversal of enhancement of pain threshold by measuring minimum effective dose measured 60 to 75 mins by cold plate assay; format: functional, organism-based; conditions: dose 0.3 nmol, time 60-75 min
Outline: (§1)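 Male CD-1 mice (22–25 g) were given oxaliplatin 2.4 mg kg−1 i.p. in 5% glucose on days 1–2, 5–9 and 12–14, with vehicle controls. Behavioural tests were done on day 15. Compounds in saline were injected intrathecally at L4–L5 at 0.1–1 nmol. Mice were placed on a 4 °C cold plate, and latency to the first hind-paw lifting or licking was recorded every 15 min.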

[4] = biological target: Gap junction beta-1 protein (Homo sapiens) (UniProt P08034); assay: Inhibition of wild type Cx32(E143) (unknown origin) expressed in Xenopus laevis oocytes assessed as at holding potential of -10 mV and stepped in 5 mV test pulses of 5 sec duration at 10 uM measured by Voltage clamp assay relative to control; format: cell-based; conditions: Oocyte
Gap junction beta-1 protein (Homo sapiens), sequence (P08034 whole entry): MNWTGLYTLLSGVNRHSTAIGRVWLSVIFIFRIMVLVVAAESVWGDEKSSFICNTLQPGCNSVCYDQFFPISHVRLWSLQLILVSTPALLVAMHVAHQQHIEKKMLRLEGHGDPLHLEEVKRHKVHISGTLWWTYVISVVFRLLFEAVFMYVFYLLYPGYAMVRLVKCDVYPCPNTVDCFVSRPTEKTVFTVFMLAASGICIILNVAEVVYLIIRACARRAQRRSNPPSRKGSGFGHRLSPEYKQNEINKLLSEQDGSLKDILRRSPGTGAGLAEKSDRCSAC

Mus musculus [5] = species on record: Mus musculus; assay: Antiallodynic activity in oxaliplatin-induced neuropathy pain CD-1 mouse model assessed as reversal of enhancement of pain threshold at 1 nmol, IT measured after 45 to 90 mins by cold plate assay; format: functional, organism-based; conditions: time 45-90 min; outline: as §1
Mus musculus [6] = species on record: Mus musculus; assay: Antiallodynic activity in oxaliplatin-induced neuropathy pain CD-1 mouse model assessed as reversal of enhancement of pain threshold at 0.3 to 1 nmol, IT measured after 80 mins by cold plate assay; format: functional, organism-based; conditions: dose 0.3-1 nmol
Outline: (§2)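 Male CD-1 mice (22–25 g) given oxaliplatin 2.4 mg kg⁻¹ i.p. in 5% glucose on days 1–2, 5–9 and 12–14. Test agents were dissolved in saline and injected intrathecally (5 µl, L4–L5) at 0.1–1 nmol from day 14. Cold plate held at 4 °C. Latency to first paw lift/lick was recorded every 15 min.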

Mus musculus [7] = species on record: Mus musculus; assay: Antiallodynic activity in oxaliplatin-induced neuropathy pain CD-1 mouse model assessed as reversal of enhancement of pain threshold at 0.3 nmol, IT measured after 45 mins by cold plate assay; format: functional, organism-based; outline: as §2
Mus musculus [8] = species on record: Mus musculus; assay: Antiallodynic activity in oxaliplatin-induced neuropathy pain CD-1 mouse model assessed as reversal of enhancement of pain threshold at 1 nmol, IT measured after 60 to 105 mins by cold plate assay; format: functional, organism-based; conditions: time 60-105 min; outline: as §2

Compound	inhibition [1] [%]	IC50 (Pannexin-1) [µM]	further results
O=C(O)c1cn(Cc2ccccc2)c2ccc(N(Cc3ccccc3)Cc3ccccc3)cc12	19.5	–	–
O=C(O)c1cn(CCCc2ccccc2)c2ccc([N+](=O)[O-])cc12	71	12.4	inhibition [2]: 0%; Activity (Mus musculus [3]): Active; inhibition [4]: 0%; Activity (Mus musculus [5]): Active
O=C(O)c1cn(CCCCCc2ccccc2)c2ccc([N+](=O)[O-])cc12	32.3	–	–
NS(=O)(=O)c1ccc2c(c1)cc(C(=O)O)n2Cc1ccc(C(=O)O)cc1	61.7	–	–
O=C(O)c1cc2cc(N(Cc3ccccc3)Cc3ccccc3)ccc2n1Cc1ccccc1	0	–	Activity (Mus musculus [6]): inactive
O=C(O)c1cc2cc(S(=O)(=O)N(Cc3ccccc3)Cc3ccccc3)ccc2n1CCc1ccccc1	41.3	–	–
O=C(O)c1cn(CCCCc2ccccc2)c2ccc([N+](=O)[O-])cc12	65.7	–	–
O=C(O)c1ccc(CN(Cc2ccc(C(=O)O)cc2)S(=O)(=O)c2ccc3c(c2)cc(C(=O)O)n3Cc2ccc(C(=O)O)cc2)cc1	79	–	–
O=C(O)c1cn(Cc2ccccc2)c2ccc([N+](=O)[O-])cc12	65	27.5	–
O=C(O)c1cc2cc(S(=O)(=O)NCc3ccccc3)ccc2n1Cc1ccccc1	42	–	–
O=C(O)c1cc2cc(S(=O)(=O)NCCc3ccccc3)ccc2n1CCc1ccccc1	57.7	–	–
O=C(O)c1cc2cc([N+](=O)[O-])ccc2n1CCCc1ccccc1	65.5	23.1	–
O=C(O)c1cc2cc([N+](=O)[O-])ccc2n1CCc1ccccc1	56.3	–	–
O=C(O)c1cc2cc(S(=O)(=O)N(Cc3ccccc3)Cc3ccccc3)ccc2n1Cc1ccccc1	41	–	inhibition [2]: 0%; inhibition [4]: 20%
O=C(O)c1cc2cc(S(=O)(=O)N(CCc3ccccc3)Cc3ccccc3)ccc2n1CCc1ccccc1	37.3	–	–
CCN(Cc1cccc(S(=O)(=O)O)c1)c1ccc(C(=C2C=CC(=[N+](CC)Cc3cccc(S(=O)(=O)O)c3)C=C2)c2ccccc2S(=O)(=O)[O-])cc1	–	0.27	–
O=C(O)c1cc2cc([N+](=O)[O-])ccc2n1CCCCCc1ccccc1	58	–	–
O=C(O)c1ccc(CNS(=O)(=O)c2ccc3c(c2)cc(C(=O)O)n3Cc2ccc(C(=O)O)cc2)cc1	100	0.8	inhibition [2]: 0%; Activity (Mus musculus [7]): Active; Activity (Mus musculus [8]): Active; inhibition [4]: 0%
O=C(O)c1cc([N+](=O)[O-])ccc1NCCCc1ccccc1 [5-NITRO-2-PHENYLPROPYLAMINOBENZOIC ACID [NPPB]]	–	50	–
O=C(O)c1ccc(CCn2cc(C(=O)O)c3cc([N+](=O)[O-])ccc32)cc1	73	–	–
O=C(O)c1ccc(Cn2cc(C(=O)O)c3cc([N+](=O)[O-])ccc32)cc1	54	–	–
O=C(O)c1ccc(Cn2c(C(=O)O)cc3cc(S(=O)(=O)N(Cc4ccccc4)Cc4ccccc4)ccc32)cc1	100	0.25	inhibition [2]: 61.8%; inhibition [4]: 0%
O=C(O)c1cc2cc([N+](=O)[O-])ccc2n1Cc1ccccc1	51.3	–	–
O=C(O)c1ccc(Cn2c(C(=O)O)cc3cc([N+](=O)[O-])ccc32)cc1	61	4.9	–
O=C(O)c1ccc(CCn2c(C(=O)O)cc3cc([N+](=O)[O-])ccc32)cc1	31.7	–	–
CCCN(CCC)S(=O)(=O)c1ccc(C(=O)O)cc1 [PROBENECID]	–	150	–
NS(=O)(=O)c1ccc2c(c1)cc(C(=O)O)n2Cc1ccccc1	29.3	–	inhibition [2]: 15%; inhibition [4]: 15%
O=C(O)c1cn(CCc2ccccc2)c2ccc([N+](=O)[O-])cc12	52.7	–	–
